Measured values collected from several papers.
Protocols differ between the studies behind these lines.
Target: Misshapen-like kinase 1 (MINK1, Homo sapiens, UniProt Q8N4C8)

`Cn1cncc1[C@@](O)(COc1ccc(C#N)cc1-c1ccc(OC(F)(F)F)cc1)c1ccc(C#N)cc1` gave a remaining binding of 100% (cell-free assay, competition with immobilised ligand; 1 µM).
For `Cn1cc(-c2cc(F)cc(N3CCn4c(cc5c4CCCC5)C3=O)c2CO)cc(Nc2ccc(N3CCN(C4COC4)CC3)cn2)c1=O`, the inhibition was 12% (enzyme activity, inhibitor; 0.1 µM).
The inhibition of `C#Cc1n[nH]c2c(-c3cn([C@@H](C)c4ccccn4)c(=O)[nH]c3=O)cc(F)cc12` is reported as 5.6% (enzyme activity, inhibitor; 0.1 µM).
With `CC(C)(C)c1cc(C=C(C#N)C#N)cc(Br)c1O` the remaining activity was 111% (enzyme activity, inhibitor; 0.5 µM).
With `Cn1cc(-c2cccc(N3CCc4c(sc5c4CC(C)(C)C5)C3=O)c2CO)cc(Nc2ccncn2)c1=O` the inhibition was 11% (enzyme activity, inhibitor; 1 µM).
For `N#CC1(c2ccccn2)CCN(Cc2cc(C(=O)O)c(=O)n3ccccc23)CC1`, the remaining binding was 92% (cell-free assay, competition with immobilised ligand; 1 µM).
For `Nc1ncc(-c2nc(N3CCOCC3)nc(N3CCOCC3)n2)c(C(F)F)n1`, the remaining binding was 66% (binding, competition with immobilised ligand; 10 µM).
For `C#Cc1n[nH]c2c(-c3cn([C@@H](C)c4ccccc4)c(=O)[nH]c3=O)cc(F)cc12`, the inhibition was 2% (enzyme activity, inhibitor; 0.1 µM).
For `Cc1nn(C)cc1-c1nc2c(N3CCN(Cc4ccc(Cl)cc4)CC3)c(Cl)cnc2[nH]1`, the remaining binding was 84% (binding, competition with immobilised ligand; 1 µM).
`O=c1[nH]c2ccccc2n1C1CCN(Cc2ccc(-c3[nH]c4cc5ncnc5cc4nc3-c3ccccc3)cc2)CC1` has a remaining signal of 103% (cell-free assay; 0.5 µM).
